# ChEMBL document CHEMBL4689842, “EUbOPEN Chemogenomics Library wave 1” (2021)
# System: HEK-293T
# Assay: Multiplex assay against HEK293T;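 as to Population Tubulin-Different-Phenotype (%): share of the cells with healthy nuclei that show this phenotype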
# Type: toxicity, cell-based
# Settings: human
# How it was run: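 Live cells carried four stains from seeding: Hoechst33342, BioTracker Green Microtubule Cytoskeleton Dye, MitoTracker Red and Annexin V Alexa Fluor 680. They were imaged on a CQ1 microscope at 37°C and 5% CO2 after compound addition. Using CellPathfinder machine-learning gating, cells were split into Hoechst high-intensity objects or normal cells, normal cells into healthy, pyknosed or fragmented nuclei, and pyknosed cells into mitotic or apoptotic; tubulin, mitochondrial-mass and membrane-permeability phenotypes are per cents of healthy-nucleus cells.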
# [1] = 12 h, 1 µM, compound concentration 1 uM, replicate 1
# [2] = 12 h, 1 µM, compound concentration 1 uM, replicate 2
# [3] = 12 h, 10 µM, compound concentration 10 uM, replicate 1
# [4] = 12 h, 10 µM, compound concentration 10 uM, replicate 2
# [5] = 24 h, 1 µM, compound concentration 1 uM, replicate 1
# [6] = 24 h, 1 µM, compound concentration 1 uM, replicate 2
# [7] = 24 h, 10 µM, compound concentration 10 uM, replicate 1
# [8] = 24 h, 10 µM, compound concentration 10 uM, replicate 2
# [9] = 48 h, 1 µM, compound concentration 1 uM, replicate 1
# [10] = 48 h, 1 µM, compound concentration 1 uM, replicate 2
# [11] = 48 h, 10 µM, compound concentration 10 uM, replicate 1
# [12] = 48 h, 10 µM, compound concentration 10 uM, replicate 2
compound,measurement,setting,value
COc1cc(-n2cnc3cc(-c4ccc(Cl)cc4)sc3c2=O)ccc1OCCN1CCCC1,Population Apoptotic (%),[1],59%
same,Population Fragmented Nuclei (%),[1],8%
same,Population Healthy Nuclei (%),[1],32%
same,Population Hoechst High Intensity Objects (%),[1],15%
same,Population Membrane Permeable-Phenotype (%),[1],1%
same,Population Mitochondria Different-Phenotype (%),[1],96%
same,Population Mitotic Cells (%),[1],40%
same,Population Normal (%),[1],84%
same,Population Pyknosed Nuclei (%),[1],58%
same,Population Tubulin-Different-Phenotype (%),[1],93%
same,Total Cell Count,[1],212
same,Population Apoptotic (%),[2],20%
same,Population Fragmented Nuclei (%),[2],5%
same,Population Healthy Nuclei (%),[2],40%
same,Population Hoechst High Intensity Objects (%),[2],4%
same,Population Membrane Permeable-Phenotype (%),[2],7%
same,Population Mitochondria Different-Phenotype (%),[2],42%
same,Population Mitotic Cells (%),[2],80%
same,Population Normal (%),[2],95%
same,Population Pyknosed Nuclei (%),[2],53%
same,Population Tubulin-Different-Phenotype (%),[2],60%
same,Total Cell Count,[2],265
same,Population Apoptotic (%),[3],57%
same,Population Fragmented Nuclei (%),[3],23%
same,Population Healthy Nuclei (%),[3],1%
same,Population Hoechst High Intensity Objects (%),[3],23%
same,Population Membrane Permeable-Phenotype (%),[3],0%
same,Population Mitochondria Different-Phenotype (%),[3],75%
same,Population Mitotic Cells (%),[3],42%
same,Population Normal (%),[3],76%
same,Population Pyknosed Nuclei (%),[3],74%
same,Population Tubulin-Different-Phenotype (%),[3],75%
same,Total Cell Count,[3],285
same,Population Apoptotic (%),[4],79%
same,Population Fragmented Nuclei (%),[4],16%
same,Population Healthy Nuclei (%),[4],15%
same,Population Hoechst High Intensity Objects (%),[4],4%
same,Population Membrane Permeable-Phenotype (%),[4],33%
same,Population Mitochondria Different-Phenotype (%),[4],58%
same,Population Mitotic Cells (%),[4],20%
same,Population Normal (%),[4],95%
same,Population Pyknosed Nuclei (%),[4],67%
same,Population Tubulin-Different-Phenotype (%),[4],66%
same,Total Cell Count,[4],242
same,Population Apoptotic (%),[5],72%
same,Population Fragmented Nuclei (%),[5],11%
same,Population Healthy Nuclei (%),[5],37%
same,Population Hoechst High Intensity Objects (%),[5],14%
same,Population Membrane Permeable-Phenotype (%),[5],1%
same,Population Mitochondria Different-Phenotype (%),[5],100%
same,Population Mitotic Cells (%),[5],27%
same,Population Normal (%),[5],85%
same,Population Pyknosed Nuclei (%),[5],50%
same,Population Tubulin-Different-Phenotype (%),[5],86%
same,Total Cell Count,[5],207
same,Population Apoptotic (%),[6],27%
same,Population Fragmented Nuclei (%),[6],4%
same,Population Healthy Nuclei (%),[6],61%
same,Population Hoechst High Intensity Objects (%),[6],2%
same,Population Membrane Permeable-Phenotype (%),[6],7%
same,Population Mitochondria Different-Phenotype (%),[6],52%
same,Population Mitotic Cells (%),[6],72%
same,Population Normal (%),[6],97%
same,Population Pyknosed Nuclei (%),[6],33%
same,Population Tubulin-Different-Phenotype (%),[6],66%
same,Total Cell Count,[6],325
same,Population Apoptotic (%),[7],73%
same,Population Fragmented Nuclei (%),[7],31%
same,Population Healthy Nuclei (%),[7],0%
same,Population Hoechst High Intensity Objects (%),[7],30%
same,Population Membrane Permeable-Phenotype (%),[7],0%
same,Population Mitochondria Different-Phenotype (%),[7],0%
same,Population Mitotic Cells (%),[7],26%
same,Population Normal (%),[7],69%
same,Population Pyknosed Nuclei (%),[7],68%
same,Population Tubulin-Different-Phenotype (%),[7],0%
same,Total Cell Count,[7],277
same,Population Apoptotic (%),[8],90%
same,Population Fragmented Nuclei (%),[8],20%
same,Population Healthy Nuclei (%),[8],22%
same,Population Hoechst High Intensity Objects (%),[8],7%
same,Population Membrane Permeable-Phenotype (%),[8],21%
same,Population Mitochondria Different-Phenotype (%),[8],68%
same,Population Mitotic Cells (%),[8],9%
same,Population Normal (%),[8],92%
same,Population Pyknosed Nuclei (%),[8],57%
same,Population Tubulin-Different-Phenotype (%),[8],48%
same,Total Cell Count,[8],228
same,Population Apoptotic (%),[9],53%
same,Population Fragmented Nuclei (%),[9],13%
same,Population Healthy Nuclei (%),[9],62%
same,Population Hoechst High Intensity Objects (%),[9],9%
same,Population Membrane Permeable-Phenotype (%),[9],5%
same,Population Mitochondria Different-Phenotype (%),[9],73%
same,Population Mitotic Cells (%),[9],46%
same,Population Normal (%),[9],90%
same,Population Pyknosed Nuclei (%),[9],23%
same,Population Tubulin-Different-Phenotype (%),[9],67%
same,Total Cell Count,[9],312
same,Population Apoptotic (%),[10],20%
same,Population Fragmented Nuclei (%),[10],4%
same,Population Healthy Nuclei (%),[10],79%
same,Population Hoechst High Intensity Objects (%),[10],3%
same,Population Membrane Permeable-Phenotype (%),[10],6%
same,Population Mitochondria Different-Phenotype (%),[10],21%
same,Population Mitotic Cells (%),[10],79%
same,Population Normal (%),[10],96%
same,Population Pyknosed Nuclei (%),[10],16%
same,Population Tubulin-Different-Phenotype (%),[10],57%
same,Total Cell Count,[10],539
same,Population Apoptotic (%),[11],76%
same,Population Fragmented Nuclei (%),[11],45%
same,Population Healthy Nuclei (%),[11],0%
same,Population Hoechst High Intensity Objects (%),[11],29%
same,Population Membrane Permeable-Phenotype (%),[11],0%
same,Population Mitochondria Different-Phenotype (%),[11],100%
same,Population Mitotic Cells (%),[11],23%
same,Population Normal (%),[11],70%
same,Population Pyknosed Nuclei (%),[11],54%
same,Population Tubulin-Different-Phenotype (%),[11],100%
same,Total Cell Count,[11],270
same,Population Apoptotic (%),[12],89%
same,Population Fragmented Nuclei (%),[12],21%
same,Population Healthy Nuclei (%),[12],28%
same,Population Hoechst High Intensity Objects (%),[12],10%
same,Population Membrane Permeable-Phenotype (%),[12],12%
same,Population Mitochondria Different-Phenotype (%),[12],73%
same,Population Mitotic Cells (%),[12],10%
same,Population Normal (%),[12],89%
same,Population Pyknosed Nuclei (%),[12],50%
same,Population Tubulin-Different-Phenotype (%),[12],38%
same,Total Cell Count,[12],256
